Results taken from ChEMBL document CHEMBL1817593, “C5'-Alkyl Substitution Effects on Digitoxigenin α-l-Glycoside Cancer Cytotoxicity” (ACS Med Chem Lett, 2011).
The source made the active and inactive calls. The rule behind the calls is not given here.

Assays:
NCI-H460 [1] = assay: Induction of apoptosis in human NCI-H460 cells in serum free medium at 50 nM after 12 hrs by Hoechst 33342/propidium iodide staining based fluorescence microscopy; type: functional
Method in brief: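 NCI-H460 cells exposed to a single 50 nM concentration for 12 h. Cells stained with Hoechst 33342 and propidium iodide. Blue cells with condensed or fragmented nuclei were scored as apoptotic and red, ruptured cells as necrotic. Result given as % apoptotic cell death; N = 6, one-way ANOVA.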

NCI-H460 [2] = assay: Cytotoxicity against human NCI-H460 cells assessed as cell death in serum free medium at 10 nM after 12 hrs by Hoechst 33342/propidium iodide staining based fluorescence microscopy; type: functional
Method in brief: (§1)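 NCI-H460 human lung cancer cells exposed 12 h to 10 nM–10 μM drug, including a 50 nM single-concentration test. Nuclei were stained with Hoechst 33342 and necrotic cells with propidium iodide. Apoptotic cells were scored by condensed or fragmented blue nuclei and necrotic cells by red PI staining. Total cell death (apoptosis plus necrosis) was recorded; N = 6.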

NCI-H460 [3] = assay: Cytotoxicity against human NCI-H460 cells assessed as cell death in serum free medium at 25 nM after 12 hrs by Hoechst 33342/propidium iodide staining based fluorescence microscopy; type: functional; method in brief: as §1
NCI-H460 [4] = assay: Cytotoxicity against human NCI-H460 cells assessed as cell death in serum free medium at 50 nM after 12 hrs by Hoechst 33342/propidium iodide staining based fluorescence microscopy; type: functional; method in brief: as §1
NCI-H460 [5] = assay: Cytotoxicity against human NCI-H460 cells assessed as cell death in serum free medium at 75 nM after 12 hrs by Hoechst 33342/propidium iodide staining based fluorescence microscopy; type: functional; method in brief: as §1
NCI-H460 [6] = assay: Cytotoxicity against human NCI-H460 cells assessed as cell death in serum free medium at 100 nM after 12 hrs by Hoechst 33342/propidium iodide staining based fluorescence microscopy; type: functional; method in brief: as §1
NCI-H460 [7] = assay: Cytotoxicity against human NCI-H460 cells assessed as cell death in serum free medium at 250 nM after 12 hrs by Hoechst 33342/propidium iodide staining based fluorescence microscopy; type: functional; method in brief: as §1
NCI-H460 [8] = assay: Cytotoxicity against human NCI-H460 cells assessed as cell death in serum free medium at 500 nM after 12 hrs by Hoechst 33342/propidium iodide staining based fluorescence microscopy; type: functional; method in brief: as §1
NCI-H460 [9] = assay: Cytotoxicity against human NCI-H460 cells assessed as cell death in serum free medium at 1000 nM after 12 hrs by Hoechst 33342/propidium iodide staining based fluorescence microscopy; type: functional; method in brief: as §1
NCI-H460 [10] = assay: Cytotoxicity against human NCI-H460 cells assessed as cell death in serum free medium at 10000 nM after 12 hrs by Hoechst 33342/propidium iodide staining based fluorescence microscopy; type: functional; method in brief: as §1
NCI-H460 [11] = assay: Induction of apoptosis in human NCI-H460 cells in serum free medium after 12 hrs by Hoechst 33342/propidium iodide staining based fluorescence microscopy; type: functional, cell-based
Method in brief: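 NCI-H460 cells treated for 12 h at 10 nM to 10 μM. Total cell death (apoptosis plus necrosis) scored by Hoechst 33342/propidium iodide staining, with N = 6 and two-way ANOVA. IC50 obtained by nonlinear regression. Table values are the mean of three independent experiments with duplicate determinations.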

NCI-H460 [12] = assay: Ratio of digitoxin IC50 to compound IC50 for human NCI-H460 cells after 12 hrs by Hoechst 33342/propidium iodide staining based fluorescence microscopy; type: functional
NCI-H460 [13] = assay: Cytotoxicity against human NCI-H460 cells assessed as cell viability at 1 nM after 48 hrs by MTT assay; type: functional; conditions: NCI-H460, 48 h, read-out: Activity
Method in brief: (§2)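 Viability of NCI-H460 cells was measured by MTT (mitochondrial enzymatic activity) after 48 h exposure, within a dose series spanning 1 nM–10 μM. N = 9, analysed by two-way ANOVA.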

NCI-H460 [14] = assay: Cytotoxicity against human NCI-H460 cells assessed as cell viability at 10 nM after 48 hrs by MTT assay; type: functional; conditions: NCI-H460, 48 h, read-out: Activity; method in brief: as §2
NCI-H460 [15] = assay: Cytotoxicity against human NCI-H460 cells assessed as cell viability at 25 nM after 48 hrs by MTT assay; type: functional; conditions: NCI-H460, 48 h, read-out: Activity; method in brief: as §2
NCI-H460 [16] = assay: Cytotoxicity against human NCI-H460 cells assessed as cell viability at 50 nM after 48 hrs by MTT assay; type: functional; conditions: NCI-H460, 48 h, read-out: Activity; method in brief: as §2
NCI-H460 [17] = assay: Cytotoxicity against human NCI-H460 cells assessed as cell viability at 100 nM after 48 hrs by MTT assay; type: functional; conditions: NCI-H460, 48 h, read-out: Activity; method in brief: as §2
NCI-H460 [18] = assay: Cytotoxicity against human NCI-H460 cells assessed as cell viability at 500 nM after 48 hrs by MTT assay; type: functional; conditions: NCI-H460, 48 h, read-out: Activity; method in brief: as §2
NCI-H460 [19] = assay: Cytotoxicity against human NCI-H460 cells assessed as cell viability at 1000 nM after 48 hrs by MTT assay; type: functional; conditions: NCI-H460, 48 h, read-out: Activity; method in brief: as §2
NCI-H460 [20] = assay: Cytotoxicity against human NCI-H460 cells assessed as cell viability after 48 hrs by MTT assay; type: functional; conditions: NCI-H460, 48 h
Method in brief: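 NCI-H460 cells were exposed to drug for 48 h, and viability was read by MTT as mitochondrial enzymatic activity. GI50 was derived from dose-response curves (1 nM–10 μM). Values are from three independent experiments with duplicate determinations, given with standard error of the mean.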

CCRF-CEM = assay: Cytotoxicity against human CCRF-CEM cells after 48 hrs by sulforhodamine B assay; type: functional
HL-60(TB) = assay: Cytotoxicity against human HL-60(TB) cells after 48 hrs by sulforhodamine B assay; type: functional; conditions: HL-60, 48 h
K562 = assay: Cytotoxicity against human K562 cells after 48 hrs by sulforhodamine B assay; type: functional; conditions: K562, 48 h
HCC 2998 = assay: Cytotoxicity against human HCC2998 cells after 48 hrs by sulforhodamine B assay; type: functional; conditions: HCC 2998, 48 h
HCT-116 = assay: Cytotoxicity against human HCT116 cells after 48 hrs by sulforhodamine B assay; type: functional
SF-539 = assay: Cytotoxicity against human SF539 cells after 48 hrs by sulforhodamine B assay; type: functional; conditions: SF-539, 48 h
U-251 = assay: Cytotoxicity against human U251 cells after 48 hrs by sulforhodamine B assay; type: functional; conditions: U-251, 48 h
SK-MEL-2 = assay: Cytotoxicity against human SK-MEL-2 cells after 48 hrs by sulforhodamine B assay; type: functional
IGROV-1 = assay: Cytotoxicity against human IGROV1 cells after 48 hrs by sulforhodamine B assay; type: functional; conditions: IGROV-1, 48 h
OVCAR-5 = assay: Cytotoxicity against human OVCAR5 cells after 48 hrs by sulforhodamine B assay; type: functional; conditions: OVCAR-5, 48 h
OVCAR-8 = assay: Cytotoxicity against human OVCAR8 cells after 48 hrs by sulforhodamine B assay; type: functional; conditions: OVCAR-8, 48 h
NCI/ADR-RES = assay: Cytotoxicity against human NCI/ADR-RES cells after 48 hrs by sulforhodamine B assay; type: functional
CAKI-1 = assay: Cytotoxicity against human Caki1 cells after 48 hrs by sulforhodamine B assay; type: functional; conditions: CAKI-1, 48 h
RXF 393 = assay: Cytotoxicity against human RXF393 cells after 48 hrs by sulforhodamine B assay; type: functional; conditions: RXF 393, 48 h
BT-549 = assay: Cytotoxicity against human BT549 cells after 48 hrs by sulforhodamine B assay; type: functional; conditions: BT-549, 48 h
T47D = assay: Cytotoxicity against human T47D cells after 48 hrs by sulforhodamine B assay; type: functional
MDA-MB-435 = assay: Cytotoxicity against human MDA-MB-435 breast cancer cells after 48 hrs by sulforhodamine B assay; type: functional; conditions: MDA-MB-435, 48 h
NCI-H460 [21] = assay: Growth inhibition of human NCI-H460 cells after 48 hrs by MTT assay; type: functional
Method in brief: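 NCI-H460 viability measured by MTT (mitochondrial enzymatic activity) after 48 h exposure at 1 nM to 10 μM. GI50 derived from dose-response curves, with N = 9 and two-way ANOVA. Values are the mean of three independent experiments with duplicate determinations.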

C[C@@H]1O[C@@H](O[C@H]2CC[C@@]3(C)[C@H](CC[C@@H]4[C@@H]3CC[C@]3(C)[C@@H](C5=CC(=O)OC5)CC[C@]43O)C2)CC[C@H]1O [RAMNODIGIN]
Activity (NCI-H460 [1]): 42.463% | Activity (NCI-H460 [2]): 18.12% | Activity (NCI-H460 [3]): 22.09% | Activity (NCI-H460 [4]): 52.04% | Activity (NCI-H460 [5]): 77.04% | Activity (NCI-H460 [6]): 98.61% | Activity (NCI-H460 [7]): 100% | Activity (NCI-H460 [8]): 100% | Activity (NCI-H460 [9]): 100% | Activity (NCI-H460 [10]): 100% | Activity (NCI-H460 [11]): Dose-dependent effect | IC50 (NCI-H460 [11]; NCI-H460, 12 h): 51.7 nM | Ratio IC50 (NCI-H460 [12]): 4 | viability at 0.001 µM (NCI-H460 [13]): 77% | viability at 0.01 µM (NCI-H460 [14]): 13.9% | viability at 0.025 µM (NCI-H460 [15]): 7.14% | viability at 0.05 µM (NCI-H460 [16]): 6.18% | viability at 0.1 µM (NCI-H460 [17]): 5% | viability at 0.5 µM (NCI-H460 [18]): 3.69% | viability at 1 µM (NCI-H460 [19]): 3.25% | GI50 (NCI-H460 [20]): 1.93 nM | GI50 (CCRF-CEM): 8.49 nM | GI50 (HL-60(TB)): 2.96 nM | GI50 (K562): 19.5 nM | GI50 (HCC 2998): 16.5 nM | GI50 (HCT-116): inactive | GI50 (SF-539): 7.8 nM | GI50 (U-251): 12.7 nM | GI50 (SK-MEL-2): inactive | GI50 (IGROV-1): 5.23 nM | GI50 (OVCAR-5): 17.4 nM | GI50 (OVCAR-8): 2.5 nM | GI50 (NCI/ADR-RES): 4.12 nM | GI50 (CAKI-1): 3.32 nM | GI50 (RXF 393): 1.22 nM | GI50 (BT-549): 2.41 nM | GI50 (T47D): 20.6 nM | GI50 (MDA-MB-435): 21 nM | GI50 (NCI-H460 [21]): Dose-dependent effect | GI50 (NCI-H460 [21]; NCI-H460, 48 h): 2 nM
